# Source: PubChem (several laboratories)
# T cruzi repl – inhibitors of intracellular T. cruzi growth, primary screen, luminescence, NIH3T3 host cells | T. cruzi beta-gal in NIH3T3, 90 h | inhibition, % (test concentration not listed) | 300,000 tested, 1.4% active | AID 1885, 2009;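 active = mean inhibition across valid replicates above about 55%, limit read from the data; inconclusive = mean below that limit but half or more replicates reach it; inactive = mean below it, under half of replicates reach it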;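 note: signal also drops with host cell toxicity which is not excluded here; 0% = plate median of DMSO wells and 100% = zero luminescence signal; higher percent means less beta-gal luminescence so fewer parasites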
#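 Incubation – ≥90 h infection period, 3 h prior cell attachment · System – NIH/3T3 fibroblasts plus reporter T. cruzi · Doses – compound pinned at 50 nL/well, DMSO · Read-out basis – percent inhibition of parasite-derived β-gal signal · Signal – luminescent β-galactosidase signal after 60 min lysis · Also added – 5000 T. cruzi trypomastigotes/well · Medium – Low-serum DMEM with 2% FBS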
# Beta cell apopt – inhibitors of cytokine-induced beta cell apoptosis, primary screen, luminescence | INS-1E cytokine-induced death, ATP luminescence, 48 h; percent of positive-control rescue, neutral wells zero | protection from apoptosis, % (test concentration not listed) | 300,000 tested, 0.8% active;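 active = Every replicate reaches about 75%, or at least half do and their mean reaches it too, limit read from the data; inconclusive = At least half of replicates reach the limit but their mean does not; inactive = Under half of replicates reach the limit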;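 note: 0% = cytokine-treated negative control wells and 100% = positive control rescue; higher means more ATP so stronger rescue from cytokine killing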
# CSC inhib – cancer stem cell viability inhibitors, primary screen, luminescence; cancer stem cell-like cells viability; inhibition, % at 7.5 µM; 300,000 tested, 1.1% active; AID 2717, 2010; in the data active = inhibition above about 75%; inconclusive = no clear call, values can overlap the other calls; tested in HMLE shEcad cells
# Efflux pump mplx – inhibitors of Candida efflux pumps in yeast, primary screen, S. cerevisiae, Nile Red, multiplex | S. cerevisiae Candida pump triplex | inhibition, % at 10 µM | 330,000 tested, 0.44% active;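 active = plate passing quality check with inhibition over a set limit, or well fluorescence over plate mean plus 4 SD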;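 note: Nile Red retained in pooled yeast measured as flow cytometry median fluorescence; 0% = buffer negative control and 100% = Enniatin B positive control; higher means more Nile Red kept so more efflux inhibition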
# WT yeast gro inh – growth inhibition of WT strain, primary screen, mitochondrial fusion inhibitor project, WT and mutant strains, chemical genetic; mitochondrial fusion phenotypic screen; 190,000 tested, 2.1% active; inhibition, % at 10 µM; in the data active = inhibition above about 58%; tested in S. cerevisiae
# Mot1-301 SUMO – yeast Mot1-301 growth rescue at high temperature, primary screen, SUMOylation pathway inhibitor project, S. cerevisiae, ATP luminescence, 38.5C. 320,000 tested, 1% active. S. cerevisiae Mot1-301 growth rescue; percent above DMSO median, 100 means doubled. AID 2716, 2010. growth rescue, % at 18.8 µM;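 active = every valid replicate shows activation above 250% relative to neutral control wells; inactive = the rest, any valid replicate at or below 250%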;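 note: OY570 slx delta 5 strain wells were the positive control but not used for scaling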
# The depositor's hits bear a star; ? = inconclusive; nt = no result shown; + = active, no number. In the library only some 4.8% were active in any assay of this set; here they are far more common.
SMILES,T cruzi repl,Beta cell apopt,CSC inhib,Efflux pump mplx,WT yeast gro inh,Mot1-301 SUMO
COC(=O)c1ccc(CN2C(=O)NC(Cc3c[nH]c4ccccc34)C2=O)cc1 (stereo unspecified),-6,7,nt,0,nt,-19
N#CCCN(C(=O)COC(=O)COc1ccccc1Cc1ccccc1)c1ccccc1,nt,-3,-7,1,nt,-2
Cc1cccc2c(N=Nc3ccccc3)c(O)[nH]c12,8,0,-5,0,nt,7
O=[N+]([O-])c1ccc(O)c(/C=N/Nc2ccc(Cl)nn2)c1,84*,110*,107*,0,6,nt
COc1ccc(CCn2nnnc2C(CC(C)C)N2CCN(c3ncccn3)CC2)cc1OC (stereo unspecified),-7,1,-4,0,66*,1
CCCn1c(CN(Cc2ccccc2)Cc2ccccc2)nc2c1c(=O)n(C)c(=O)n2C,24,2,-14,0,77*,-10
Nc1nc(-c2ccccc2)c(N=Nc2cccc3ccccc23)s1,27,16,56,0,89*,-58
O=C(NC(=S)Nc1ccccc1Cl)c1ccco1,1,6,10,0,nt,355*
C/C(=N/Nc1ccccc1[N+](=O)[O-])c1ccc([N+](=O)[O-])cc1,1,1,3,0,nt,3
CCOc1ccc(NC(=S)N(CCc2c(C)[nH]c3ccc(C)cc23)Cc2ccco2)cc1,45,-3,6,0,67*,-1
COc1ccccc1-n1cnc2sc(C)c(C)c2c1=O,-9,-6,-6,0,nt,-5
COc1ccc2sc(-c3ccc(SC)cc3)c(C#CC(C)(C)O)c2c1,nt,-7,105*,0,nt,-5
CC(C)c1ccc(NC(=O)c2cc(S(=O)(=O)NCC3COc4ccccc4O3)ccc2F)cc1 (stereo unspecified),22,58,123*,0,62*,-11
CN1C(=O)c2cccc3c(S(=O)(=O)Nc4ccccn4)ccc1c23,-4,-6,3,0,-3,280*
O=C(COC(=O)c1cc(Cl)ccc1[N+](=O)[O-])NCc1ccc(Cl)cc1Cl,-3,0,-10,0,61*,-13
COCCCNC(=O)Cn1cnc(C(=O)Nc2ccc(C)c(C)c2)n1,nt,nt,nt,0,nt,nt
COc1ccc(-c2sc3ccc(N4CCOCC4)cc3c2C#CC(C)(C)O)cc1,nt,-6,87*,0,nt,-20
COc1ccc(NC(=O)c2c3c(nc4ccccc24)CCC3)cc1S(=O)(=O)N1CCOCC1,-10,-4,-7,0,-1,7
Oc1ccc(/C=N/Nc2ccc(C(F)(F)F)cn2)cc1,8,-5,17,0,-6,18
CCOC(=O)C1=C(C)NC2=C(C(=O)c3ccccc32)C1c1ccc([N+](=O)[O-])o1 (stereo unspecified),58*,-12,4,0,nt,-10
COc1ccc(S(=O)(=O)N2CCNCC2)cc1,-8,-6,-7,0,nt,-10
CC(O)(CS(=O)(=O)Cc1ccc(Cl)cc1)C(=O)Nc1cccc(C(F)(F)F)c1 (stereo unspecified),16,-11,16,0,2,5
COc1cc2[nH]c3c(=O)n(N)c(=O)[nH]c3c2cc1OC,-8,4,4,0,nt,-11
COC(=O)c1ccc(-c2noc(CN(Cc3ccncc3)CC3CCCO3)n2)cc1 (stereo unspecified),57*,-5,-3,0,2,9
COc1ccc(/C=C2\SC(N3CCc4ccccc4C3)=NC2=O)cc1,-11,-9,-8,0,62*,3
SMILES,T cruzi repl,Beta cell apopt,CSC inhib,Efflux pump mplx,WT yeast gro inh,Mot1-301 SUMO
O=C1C=C(NC(=O)Nc2ccc(Cl)c(Cl)c2)CCC1,12,2,0,0,80*,2
CCCc1nc2ccccc2c(C(=O)OCC(=O)N2CCc3ccccc32)c1CC,58*,-9,83*,1,40,285
O=C(OCn1ncc(Br)c(Br)c1=O)c1ccccc1Cl,59*,112*,-6,0,80,57
O=C(Nc1cccc(C(=O)N2CCCc3ccccc32)c1)c1ccccc1,-14,nt,48,0,nt,-1
O=C(NCCc1ccc(F)cc1)c1cc(=O)c2ccccc2o1,-8,0,-7,0,-3,-1
CN(C)C(=S)Nn1c(-c2ccccc2)nc2ccccc2c1=O,-22,0,-8,0,-12,156
CCCn1c(-c2cccc(F)c2)nc2c1c(=O)[nH]c(=O)n2Cc1ccccc1,6,1,1,0,nt,-4
O=C(O)c1cc(S(=O)(=O)NCC2COc3ccccc3O2)ccc1Cl (stereo unspecified),nt,-4,-13,0,nt,15
Cc1cc(C)c2sc(N(CCCN(C)C)C(=O)c3ccc(S(=O)(=O)N(C)C4CCCCC4)cc3)nc2c1,55*,nt,-3,0,nt,-47
CCOc1ccccc1N1CCN(C(=S)NC(=O)C23CC4CC(CC(C4)C2)C3)CC1,14,4,32,0,59*,nt
NNC(=O)/C=C/c1ccc(Cl)cc1Cl,-14,3,-9,0,15,10
O=C(Nc1nc2ccc(Cl)cc2s1)C1CCCO1 (stereo unspecified),32,5,-4,0,2,8
O=C(CN(C(=O)CNC(=O)c1cccs1)c1ccccc1)NC1CCCCC1,6,-6,nt,0,nt,257
Cc1nc2ccccc2n1/N=C/c1ccc([N+](=O)[O-])s1,39,109*,47,0,80*,-1
COC(=O)c1cc(NC(=O)CN(c2ccc3c(c2)OCO3)S(C)(=O)=O)ccc1Cl,2,1,2,0,19,-24
COc1ccc(/C=N/Nc2cc(C)nc3c(C)cccc23)cc1,74*,47,27,0,nt,6
CC(C)(C)NC(=O)CSc1nc2cccnc2n1C1CCCCC1,10,3,-12,0,nt,4
Cc1[nH]n(-c2ccccc2)c(=O)c1N=Nc1cccc(Cl)c1,-4,1,14,0,nt,-10
COc1cccc(CC(NC(C)=O)C(=O)NC2CCN(S(=O)(=O)c3ccc4ccccc4c3)CC2)c1 (stereo unspecified),11,-8,4,0,-8,33
Cn1cc(/C=N/n2cnc3sc4c(c3c2=O)CCCC4)c2ccccc21,3,-3,nt,0,18,293
CCCCC[C@@H]1C=C(C(=O)O)[C@H](c2ccc(Br)cc2)N1S(=O)(=O)c1ccc(C)cc1,nt,nt,nt,0,nt,nt
